# Results taken from PubChem BioAssay.
# Calls of active or inactive are those of the source.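 The calls were made as follows, unless noted: active = viability at or below 10% of carrier control in both of two separate runs; inconclusive = viability at or below 10% in only one of the two runs; inactive = the rest.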
# Experiments:
# [1] = Her2 expression decrease, cell viability multiplex – SKBR3 breast tumor cells, AlphaScreen, ATP viability, primary screen (AID 461;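 active = Her2 level under about 52% in both replicate screens, with viability over 70% of control, limit read from the data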;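 as to Her2 level: lower value means less Her2 protein in the cells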;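 as to viability: percent of carrier control wells set as 100% viability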); details: SKBR3 Her2 protein level, 18-24 h, measured here: SKBR3 viability, ATP luminescence, at 10 µM
# [2] = biological target: Receptor tyrosine-protein kinase erbB-2 (Homo sapiens) (UniProt P04626); assay: as above; details: 18-24 h, at 10 µM, stronger effect = lower value
# Chain of Receptor tyrosine-protein kinase erbB-2 (Homo sapiens) (P04626 whole entry, looked up): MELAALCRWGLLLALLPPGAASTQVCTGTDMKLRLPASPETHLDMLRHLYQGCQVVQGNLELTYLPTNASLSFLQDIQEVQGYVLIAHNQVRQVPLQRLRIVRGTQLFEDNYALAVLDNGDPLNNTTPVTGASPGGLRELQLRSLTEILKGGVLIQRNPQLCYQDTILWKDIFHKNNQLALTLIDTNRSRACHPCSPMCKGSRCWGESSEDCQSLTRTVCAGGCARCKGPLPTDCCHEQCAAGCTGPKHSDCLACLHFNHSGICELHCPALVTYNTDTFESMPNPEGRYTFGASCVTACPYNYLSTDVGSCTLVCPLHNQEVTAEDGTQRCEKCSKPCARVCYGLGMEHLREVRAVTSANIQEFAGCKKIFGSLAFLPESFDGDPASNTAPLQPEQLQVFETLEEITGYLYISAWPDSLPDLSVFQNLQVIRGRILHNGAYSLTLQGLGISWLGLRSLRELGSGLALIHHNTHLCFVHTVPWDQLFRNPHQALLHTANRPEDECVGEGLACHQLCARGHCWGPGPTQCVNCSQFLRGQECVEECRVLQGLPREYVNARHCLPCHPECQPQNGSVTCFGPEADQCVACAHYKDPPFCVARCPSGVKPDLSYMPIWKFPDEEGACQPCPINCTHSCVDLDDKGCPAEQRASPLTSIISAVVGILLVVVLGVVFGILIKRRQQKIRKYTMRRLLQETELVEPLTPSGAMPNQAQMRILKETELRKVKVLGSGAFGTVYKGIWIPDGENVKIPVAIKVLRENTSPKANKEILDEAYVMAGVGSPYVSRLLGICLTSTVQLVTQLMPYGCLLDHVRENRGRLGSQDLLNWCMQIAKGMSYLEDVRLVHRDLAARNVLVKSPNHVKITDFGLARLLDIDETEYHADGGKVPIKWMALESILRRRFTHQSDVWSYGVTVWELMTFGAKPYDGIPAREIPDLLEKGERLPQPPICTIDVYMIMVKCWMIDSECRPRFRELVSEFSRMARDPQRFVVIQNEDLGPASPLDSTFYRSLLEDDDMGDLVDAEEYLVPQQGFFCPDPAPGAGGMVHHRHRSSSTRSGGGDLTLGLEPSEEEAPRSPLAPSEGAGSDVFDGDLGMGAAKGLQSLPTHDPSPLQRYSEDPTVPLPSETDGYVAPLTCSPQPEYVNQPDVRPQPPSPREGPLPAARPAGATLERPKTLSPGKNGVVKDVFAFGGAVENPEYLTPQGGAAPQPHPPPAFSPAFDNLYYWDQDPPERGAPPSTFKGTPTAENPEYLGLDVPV
# [3] = reduced viability of SK-BR-3 breast cancer cells – cell-based, 24 h, human, pilot screen (AID 572); details: SK-BR-3 viability, CellTiter-Glo luminescence, at 10 µM, stronger effect = lower value;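 also: compound exposure lasted between 18 and 24 h rather than exactly 24 h; 100% = carrier-treated control wells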
# [4] = HUVEC growth inhibition – cell-based, human, primary screen (AID 575;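 active = viability at or below 30% in both replicate assays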;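 also: 100% = median of untreated cell wells with 0.1% DMSO on each plate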); details: HUVEC proliferation, CellTiter-Glo luminescence, 72 h; at 10 µM; stronger effect = lower value
# How it was run: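 Test system: primary human umbilical vein endothelial cells. Quantity: 1250 cells/well. Compound: single 10 µM dose, 0.1% DMSO, from 5x medium stock. Timing: 72 h treatment at 37 °C. Detection: ATP-based CellTiter-Glo luminescent read. Benchmarks: vehicle and MePR control wells. Format: 384-well plates coated with collagen.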
# [5] = H69AR cell proliferation blockers – human, duplicate replicates, primary screen (AID 580;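 active = viability at or under a set limit in both replicates, limit being median viability minus 3 SD, cut at about 48% in these data, passing the limit was not always enough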;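 also: 100% = mean luminescence of untreated wells and 0% = no signal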); details: H69AR lung tumor cells viability, ATP luminescence, 72 h; at 10 µM; stronger effect = lower value
# [6] = MRP1 drug-resistance reversers in H69AR cells – cell-based, doxorubicin co-treatment, pilot screen (AID 601;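 active = viability loss from added drug above about 55%, and viability with drug at most 40%, in both replicates, limit read from the data, passing the limit was not always enough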); details: CellTiter-Glo, 72 h, at 10 µM; for differential viability (reversal): stronger effect = higher value
# [7] = yeast transport mutant growth inhibition pilot in 384-well plates, post-Golgi transport modulator project (AID 636; in the data active = inhibition above about 31%); details: absorbance 615 nm, about 18 h, stronger effect = higher value
# [8] = growth suppression of yeast trafficking mutant, preliminary HTS, modulators of trafficking downstream of Golgi apparatus project, 1536-format plate, OD 615 nm (AID 637; in the data active = inhibition above about 30%); details: yeast transport mutant growth, absorbance 615 nm, 18 h; stronger effect = higher value
# [9] = H69AR cells + 2 uM doxorubicin, measured here: viability with 2 uM doxorubicin, stronger effect = lower value
# [10] = H69AR cells, compound alone cytotoxicity
Compound,viability [1],Her2 level [2],viability [3],viability [4],viability [5],differential viability (reversal) ([6]; H69AR cells + 2 uM doxorubicin),"viability [6, 9]","viability [6, 10]",inhibition [7],inhibition [8]
COc1ccc(CC(NC(C)=O)C(=O)NC2CCN(c3nc(C)cc(C)c3C#N)CC2)c(OC)c1 (stereo not given),102%,100% (inactive),102% (inactive),117% (inactive),104% (inactive),-0.69% (inactive),105%,104%,-0.41% (inactive),2.17% (inactive)
Cc1cc(C)c(C)c(S(=O)(=O)Nc2ccc(O)cc2)c1C,100%,87.5% (inactive),100% (inactive),96.6% (inactive),96.8% (inactive),14.1% (inactive),82.7%,96.8%,-4.4% (inactive),-1.61% (inactive)
CCC(=O)N1CCNC(=O)C1CC(=O)Nc1ccc(C)c(Cl)c1 (stereo not given),97%,122% (inactive),97% (inactive),94.2% (inactive),95.8% (inactive),4.98% (inactive),90.8%,95.8%,-2.8% (inactive),-0.48% (inactive)
CCOCCCNC(=O)C1CCC(=O)N1CCc1ccccc1 (stereo not given),100%,95.5% (inactive),100% (inactive),84.7% (inactive),98.3% (inactive),-12.8% (inactive),111%,98.3%,-3.42% (inactive),-5.32% (inactive)
CCSc1oc(-c2cccs2)nc1S(=O)(=O)c1ccccc1,93.5%,104% (inactive),93.5% (inactive),59.9% (inactive),82% (inactive),5.72% (inactive),76.3%,82%,-5.33% (inactive),1.83% (inactive)
c1ccc(Cn2nnnc2CN2CCN(c3ncccn3)CC2)cc1,99%,97.5% (inactive),99% (inactive),92.1% (inactive),100% (inactive),-0.765% (inactive),101%,100%,-3.47% (inactive),0.98% (inactive)
O=C(CSc1ncnc2ccccc12)NCCCO,104%,80% (inactive),104% (inactive),103% (inactive),103% (inactive),12.2% (inactive),91.1%,103%,-0.65% (inactive),4.92% (inactive)
NC(=O)COC(=O)c1ccc(S(=O)(=O)N2CCCCCC2)cc1,93%,104% (inactive),93% (inactive),92.8% (inactive),88% (inactive),-2.85% (inactive),90.9%,88%,-2.82% (inactive),-7.67% (inactive)
Cc1c(C(=O)O)sc2nc3n(c(=O)c12)CCC(C)CC3 (stereo not given),93%,87% (inactive),93% (inactive),82.2% (inactive),88.2% (inactive),5.25% (inactive),83%,88.2%,-0.53% (inactive),8.69% (inactive)
Nc1cc(-c2ccc(Br)cc2)nn1S(=O)(=O)c1ccccc1,90%,108% (inactive),90% (inactive),74.2% (inactive),88% (inactive),0.535% (inactive),87.5%,88%,0.26% (inactive),3.67% (inactive)
Cc1nc2ccc(NC(=O)N3CCSCC3)cc2s1,89.5%,107% (inactive),89.5% (inactive),108% (inactive),94.3% (inactive),-5.83% (inactive),100%,94.3%,1.84% (inactive),8.89% (inactive)
Cc1nc2cc(Cl)ccc2n1CCO,101%,95.5% (inactive),101% (inactive),102% (inactive),92% (inactive),7.68% (inactive),84.4%,92%,-9.86% (inactive),0.32% (inactive)
COC(=O)CCC(=O)Nc1cccc(Br)c1,128%,85% (inactive),128% (inactive),110% (inactive),101% (inactive),0.985% (inactive),100%,101%,-9.32% (inactive),-3.65% (inactive)
NC(=O)c1ccccc1NC(=O)CCCN1C(=O)CCC1=O,101%,83.5% (inactive),101% (inactive),92.9% (inactive),95.6% (inactive),10.6% (inactive),85%,95.6%,-6.89% (inactive),-1.9% (inactive)
CCC1Oc2ccc(C)cc2N(CC(=O)N(Cc2cccnc2)Cc2ccc(C)o2)C1=O (stereo not given),93%,84% (inactive),93% (inactive),83.7% (inactive),74.8% (inactive),41.1% (inactive),33.7%,74.8%,-6.27% (inactive),6.56% (inactive)
Cc1ncc(CO)c2c1OC(C)(C)OC2,95.5%,104% (inactive),95.5% (inactive),92.8% (inactive),93.5% (inactive),4.48% (inactive),89%,93.5%,-5.79% (inactive),-0.91% (inactive)
O=C(/C=C1\NC2(CCCC2)Cc2ccccc21)N1CCOCC1,101%,85% (inactive),101% (inactive),98.2% (inactive),102% (inactive),17.3% (inactive),85%,102%,-7.12% (inactive),-3.49% (inactive)
CN(C)S(=O)(=O)NC(c1ccccc1)c1ccccc1,93%,97% (inactive),93% (inactive),105% (inactive),105% (inactive),15.6% (inactive),88.9%,105%,-8% (inactive),-2.38% (inactive)
CCOC(=O)c1c(C)oc2ccc(O)c(CN3CCCCC3)c12,87.5%,79.5% (inactive),87.5% (inactive),90.2% (inactive),86.9% (inactive),-3.83% (inactive),90.7%,86.9%,-1.84% (inactive),2.22% (inactive)
CC1CCN(Cc2ccc(-c3nn[nH]n3)cc2)CC1,116%,86.5% (inactive),116% (inactive),99.6% (inactive),95% (inactive),0.33% (inactive),94.7%,95%,1.04% (inactive),30% (active)
COCCN(C(=O)CCC(=O)Nc1ccccn1)C(C(=O)NC1CCCC1)c1ccc(OC)cc1 (stereo not given),106%,105% (inactive),106% (inactive),94.6% (inactive),111% (inactive),14.3% (inactive),96.3%,111%,2.57% (inactive),-0.49% (inactive)
COC(=O)c1ccc(CNC(=O)COc2ccccc2Br)o1,93%,108% (inactive),93% (inactive),100% (inactive),103% (inactive),15% (inactive),87.6%,103%,-3.33% (inactive),-10% (inactive)
COc1ccc(-n2nnc3c(=O)n(C/C=C/c4ccccc4)cnc32)cc1,116%,100% (inactive),116% (inactive),105% (inactive),86.1% (inactive),8.94% (inactive),77.1%,86.1%,-6.62% (inactive),1.33% (inactive)
COc1cccc(OC)c1C(=O)n1nc(C)cc1C,84.5%,87% (inactive),84.5% (inactive),110% (inactive),98.8% (inactive),3.22% (inactive),95.5%,98.8%,1.18% (inactive),4.1% (inactive)
CC1(C)NC(=O)N(CC(O)CN(Cc2ccccc2)Cc2ccccc2)C1=O (stereo not given),78%,78.5% (inactive),78% (inactive),108% (inactive),92.6% (inactive),13.7% (inactive),78.9%,92.6%,-4.59% (inactive),-10.2% (inactive)
Cc1ccc(S(=O)(=O)N2CCN(CCO)CC2)cc1-c1nnc2c3ccccc3c(C)nn12,104%,94% (inactive),104% (inactive),99.4% (inactive),96.2% (inactive),2.01% (inactive),94.2%,96.2%,-5.07% (inactive),-2.79% (inactive)
CN(C1CCS(=O)(=O)C1)S(=O)(=O)c1cccc2nsnc12 (stereo not given),104%,100% (inactive),104% (inactive),107% (inactive),107% (inactive),6.67% (inactive),100%,107%,-6.58% (inactive),-2.7% (inactive)
Cc1cc(=O)oc2cc(Oc3ncccn3)ccc12,98%,106% (inactive),98% (inactive),101% (inactive),83% (inactive),-6.5% (inactive),89.4%,83%,-8.4% (inactive),16.7% (inactive)
